In ChEMBL document CHEMBL1121825, “A potent, new, sedative--hypnotic agent: 5,7-dihydro-5,5,7,7-tetramethyl-3-(3-nitrophenyl)furo[3,4-e]-as-triazine 4-oxide” (J Med Chem, 1981):

Legend:
Mus musculus [1] = assay: Ability to reinduce anesthesia in mice as a measure of in vivo sedative-hypnotic activity; format: functional
Method in brief: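 Male Royal Hart mice (20–25 g) were anesthetized with hexobarbital 70.0 mg/kg iv. While they were regaining the righting reflex, compound was given ip. Reinduction was scored as loss of righting reflex for 10 min. ED50 (mg/kg) is the dose reinducing anesthesia in 50% of mice, estimated by probit analysis (Miller–Tainter).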

Felis catus = assay: Tested to induce segmental reflexes in cat when given at a dose of 1-4 mg/Kg intravenously; Caused respiratory failure and death; format: organism-based; details: in vivo, iv
Method in brief: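 Chloralose-anaesthetised intact cats. The monosynaptic patellar reflex was evoked by solenoid-hammer tendon tap and the knee jerk recorded. The polysynaptic flexor reflex was recorded as tibialis anticus contraction on electrical popliteal nerve stimulation.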

Monkey [2] = assay: Tested for its activity towards cebus monkey sleep relative to methaqualone at 3-9 hours of duration; 4-64 times potent; format: functional
Monkey [3] = assay: Sleep latency in cebus monkey sleep was determined; shortened (65-85% at the threshold sleep-inducing dose); format: functional
Mus musculus [4] = assay: Compound was tested for mortality in mice when administered intravenously; format: functional; details: iv
Mus musculus [5] = assay: Ataxia effect in mice when the compound was administered ip; format: functional
Method in brief: (§1)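 Modified Irwin behavioral screen in male Royal Hart mice (20–25 g), dosed ip or orally, observed for 2 h after dosing. ED50 (mg/kg) estimated by probit analysis (Miller–Tainter), or evaluation at the highest nontoxic dose used. At least 20 animals per drug; ± SE.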

Mus musculus [6] = assay: Ataxia effect in mice when the compound was administered po; format: functional; method in brief: as §1
Mus musculus [7] = assay: Compound was tested for rotarod motor coordination in mice when administered intravenously; format: functional; details: iv
Mus musculus [8] = assay: Compound was tested for rotarod motor coordination in mice when administered perorally; format: functional; details: po
Method in brief: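 Modified Dunham–Miya rotarod test. Groups of five male Royal Hart mice (20–25 g) were trained on a 15 rpm corrugated rod for 60–90 s, then retested 30 and 60 min after drug or saline (ip or oral). Percent change in riding time versus controls; ED50 is the dose giving a 50% decrease, by probit analysis.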

Mus musculus [9] = assay: Compound was tested for tonic convulsions when administered intraperitoneally; format: functional; details: ip
Method in brief: (§2)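 Groups of five male Royal Hart mice (20–25 g) received test drug ip or orally 1 h before seizure induction with SaH 41-178 (50.0 mg/kg ip). ED50 is the dose preventing tonic convulsions or death in 50% of animals, by probit analysis.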

Mus musculus [10] = assay: Reinduction of anesthesia in mice when administered perorally was tested; format: functional; details: po
Mus musculus [11] = assay: Righting reflex effect in mice when the compound was administered intraperitoneally; format: functional; details: ip; method in brief: as §1
Mus musculus [12] = assay: Hypomotility effect in mice when the compound was administered intraperitoneally; format: functional; details: ip; method in brief: as §1
Mus musculus [13] = assay: Prehensile effect in mice when the compound was administered intravenously; format: functional; details: iv
Mus musculus [14] = assay: Prehensile effect in mice when the compound was administered perorally; format: functional; details: po
Method in brief: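 Oral dosing of male Royal Hart mice (20–25 g), scored by a modified Irwin behavioural screen. ED50 (mg/kg) estimated by probit analysis; at least 20 animals per drug.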

[15] = Acute toxicity in mice after 2 hours administration ip; format: organism-based; details: mouse, in vivo
Method in brief: (§3)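 Male Royal Hart mice (20–25 g) dosed intraperitoneally or orally; deaths scored at 2 h and 72 h. LD50 (mg/kg) estimated by probit analysis (Miller–Tainter), with at least 20 animals per drug.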

[16] = Acute toxicity in mice after 2 hours administration perorally; format: organism-based; details: mouse, in vivo, po; method in brief: as §3
[17] = Acute toxicity in mice after 72 hours administration ip; format: organism-based; details: mouse, in vivo; method in brief: as §3
[18] = Acute toxicity in mice after 72 hours administration perorally; format: organism-based; details: mouse, in vivo, po; method in brief: as §3
[19] = Acute toxicity in rats after 2 hours of administration perorally; format: organism-based; details: rat, in vivo, po
Method in brief: (§4)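 Male Wistar rats (130–160 g) dosed orally; lethality read at 2 h and 72 h. LD50 (mg/kg) derived by probit analysis (Miller–Tainter), using a minimum of 20 animals per drug.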

[20] = Acute toxicity in rats after 72 hours of administration perorally; format: organism-based; details: rat, in vivo, po; method in brief: as §4
Mus musculus [21] = assay: Righting reflex effect in mice when the compound was administered perorally; format: functional; details: po; method in brief: as §1
Mus musculus [22] = assay: Compound was tested for tonic convulsions when administered perorally; format: functional; details: po; method in brief: as §2
Rattus norvegicus [23] = assay: Hypomotility effect in rats when administered perorally; details: po
Rattus norvegicus [24] = assay: Ataxia effect in rats when the compound was administered perorally; details: po
Rattus norvegicus [25] = assay: Righting reflex effect in rats when the compound was administered perorally; details: po

CC1(C)OC(C)(C)c2nc(-c3ccncc3)nnc21
ED50 (Mus musculus [1]): 56.2 mg/kg

CC1(C)OC(C)(C)c2nc(-c3cccc[n+]3[O-])nnc21
ED50 (Mus musculus [1]): 138 mg/kg

CC1(C)CSCC(C)(C)c2nc(-c3ccccc3)nnc21
ED50 (Mus musculus [1]): 31.3 mg/kg

CC1(C)OC(C)(C)C(N=N)=C1O
ED50 (Mus musculus [1]): 133 mg/kg

CC1(C)OC(C)(C)c2c1nnc(-c1cccc([N+](=O)[O-])c1)[n+]2[O-]
Activity (Felis catus): Caused respiratory failure and death | Relative potency (Monkey [2]): 4 | Sleep latency (Monkey [3]): 65% | ED50 (Mus musculus [4]): 54 mg/kg | ED50 (Mus musculus [5]): 130 mg/kg | ED50 (Mus musculus [6]): 39 mg/kg | ED50 (Mus musculus [7]): 51 mg/kg | ED50 (Mus musculus [8]): > 1000 mg/kg | ED50 (Mus musculus [1]): 72 mg/kg | ED50 (Mus musculus [9]): 54 mg/kg | ED50 (Mus musculus [10]): 72 mg/kg | ED50 (Mus musculus [11]): 123 mg/kg | ED50 (Mus musculus [12]): 50 mg/kg | ED50 (Mus musculus [13]): 125 mg/kg | ED50 (Mus musculus [14]): 54 mg/kg | LD50 at 2 h [15]: > 400 mg/kg | LD50 at 2 h [16]: > 400 mg/kg | LD50 at 72 h [17]: > 235 mg/kg | LD50 at 72 h [18]: > 400 mg/kg | LD50 at 2 h [19]: > 800 mg/kg | LD50 at 72 h [20]: > 800 mg/kg | ED50 (Mus musculus [21]): 55 mg/kg | ED50 (Mus musculus [22]): > 1000 mg/kg | ED50 (Rattus norvegicus [23]): 37 mg/kg | ED50 (Rattus norvegicus [24]): 39 mg/kg | ED50 (Rattus norvegicus [25]): 118 mg/kg

CC1(C)OC(C)(C)c2c1nnc(-c1cccc(F)c1)[n+]2[O-]
ED50 (Mus musculus [1]): 74.9 mg/kg

CC1(C)OC(C)(C)c2nc(-c3ccc(Cl)cn3)nnc21
ED50 (Mus musculus [1]): 66.7 mg/kg

CC1(C)OC(C)(C)c2c1ncc(-c1ccccc1)[n+]2[O-].Cl
ED50 (Mus musculus [1]): 1000 mg/kg

Cc1cccc(-c2nnc3c([n+]2[O-])C(C)(C)OC3(C)C)c1
ED50 (Mus musculus [1]): 150 mg/kg

CC1(C)C/C(=N\Nc2ccccc2)C(C)(C)O1
ED50 (Mus musculus [1]): 162 mg/kg
